Screening data from PubChem BioAssay.
The list is not random: actives were taken first. Their share in the collection is about 1.5%.
EBI2 block = blocks human EBI2 receptor beta-arrestin signaling | inhibition, % at 5 µM | 360,000 compounds, 0.81% hits | P32249 | EBI2 beta-arrestin recruitment, luminescence, 7a,25-OHC stimulated; in the data active = inhibition above about 38%;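 also: enzyme fragment complementation signal reports receptor beta-arrestin coupling in cells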
APJ antagonist = antagonists of human APJ apelin receptor; 330,000 compounds, 0.32% hits; inhibition, % at 20 µM; CHO-K1 APJ beta-arrestin complementation, luminescence; P35414;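 active = inhibition above about 40% at 20 µM, limit read from the data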;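 also: cells challenged with 10 nM apelin-13 agonist together with compound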
CCR6 antagonist = blocks CCL20-driven beta-arrestin recruitment at human CCR6; P51684; CHO-K1 CCR6 PathHunter beta-arrestin, luminescence, CCL20-stimulated; inhibition, % at 20 µM; 340,000 compounds, 0.49% hits;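 active = compounds whose inhibition of the agonist-driven luminescence signal at 20 µM reaches about 50%, limit read from the data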;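 also: cells stimulated with CCL20 at 14 nM final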
CXCR6 inh = CXCR6 (human) receptor inhibition. O00574. CHO-K1 PathHunter CXCR6 beta-arrestin, luminescence. inhibition, % at 20 µM. 360,000 compounds, 0.36% hits. AID 602244; in the data active = inhibition above about 34%, passing the limit was not always enough;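 also: antagonist mode with CXCL16 agonist at 10 nM final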
Target sequence (O00574 whole entry, looked up): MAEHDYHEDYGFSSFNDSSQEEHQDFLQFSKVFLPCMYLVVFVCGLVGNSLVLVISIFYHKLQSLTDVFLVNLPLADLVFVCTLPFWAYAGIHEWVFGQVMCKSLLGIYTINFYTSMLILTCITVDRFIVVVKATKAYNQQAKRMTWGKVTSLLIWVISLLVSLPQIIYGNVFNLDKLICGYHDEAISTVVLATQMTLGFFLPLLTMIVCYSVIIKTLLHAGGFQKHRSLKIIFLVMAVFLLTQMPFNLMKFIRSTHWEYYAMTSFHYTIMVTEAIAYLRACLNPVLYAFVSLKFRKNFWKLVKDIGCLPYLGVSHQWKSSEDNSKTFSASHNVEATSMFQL
APJ ag = agonists of human APJ apelin receptor; activation, % at 20 µM; AID 2520; P35414; CHO-K1 APJ PathHunter beta-arrestin, luminescence; 0% DMSO wells, 100% apelin; 330,000 compounds, 0.11% hits;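 active = activation more than six SD over the plate average, tested at 20 µM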
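Assay system – PathHunter CHO-K1 APJ (AGTRL-1) beta-arrestin reporter cells · Compound – one dose, 20 µM compound, 1% DMSO · Timing – compound 90 min 25 °C, reagent 1 h · Measured by – luminescence from split beta-galactosidase complementation, Galacton Star/Emerald II substrate · Measure – beta-arrestin recruitment to APJ as agonist activity, luminescent signal · Benchmarks – DMSO vs Apelin-13 10 nM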
EBI2 antag conf = EBI2 (human) antagonism, single concentration confirmation; shares compounds with EBI2 block; EBI2 beta-arrestin luminescence, 7a,25-OHC antagonism; inhibition, % at 5 µM; 2,400 compounds, 29% hits; AID 651997;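 active = inhibition of at least 50%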
EBI2 ag = counter-screen for EBI2 antagonists: EBI2 agonist activity; activation, % at 5 µM; shares compounds with EBI2 block; EBI2-expressing cells, agonist mode, luminescence, 60 min; 0% vehicle, 100% 7α,25-dihydroxycholesterol control; 2,400 tested, under 10 active; AID 652000;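 active = activation of at least 50%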
bGal counter = beta-galactosidase inhibition counter-screen; shares compounds with EBI2 block; purified beta-galactosidase, luminescent Galacton Star, 15 min; inhibition, % at 5 µM; 2,400 compounds, 1% hits;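 active = replicate-average signal at least 3 plate SD below neutral wells, shown as high inhibition, flagging enzyme-inhibiting false positives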;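 also: higher means stronger loss of beta-gal luminescence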
Each line names hits and unclear results; the compound was inactive in the other large screens (follow-up assays come after a bar, where shown).

CCOc1ccc2nc(N/C(N)=N/C(=S)Nc3ccc(OC)cc3)nc(C)c2c1	EBI2 block 43.8 | EBI2 antag conf inactive | EBI2 ag inactive | bGal counter inactive
CS(=O)(=O)N(CC(=O)N1CCCC1)c1cc(C(F)(F)F)ccc1Cl	none
O=C1NC[C@@H](CCCCN2CCN(CC3CCCCC3)C(=O)C2=O)N(CCC2CCCCC2)C1=O	none (no result: APJ antagonist, CCR6 antagonist, APJ ag)
COc1ccc(S(=O)(=O)N2CCN(CCOc3ccccc3Cl)CC2)cc1OC	none
COc1cccc(CN(C)C(=O)C2CCCN(C(=O)c3ccc(Cl)cc3)C2)c1 (configuration not stated)	none (no result: APJ antagonist, CCR6 antagonist, APJ ag)
COc1cc(/C=N/NC(=O)COc2ccc(Cl)cc2)ccc1OS(=O)(=O)c1ccc(C)cc1	EBI2 block 42 | EBI2 antag conf inactive | EBI2 ag inactive | bGal counter inactive
COc1ccccc1N1CCN(C(=O)c2cc(-c3cccs3)on2)CC1	EBI2 block 67 | EBI2 antag conf 52 | EBI2 ag inactive | bGal counter inactive
CCc1nc2ccc(C(=O)NCCOc3ccc(OC)cc3)cn2c1N(C)C(=O)Cc1ccccc1	none (no result: APJ antagonist, CCR6 antagonist, APJ ag)
CCNC1=C(Cl)C(=O)c2ccccc2C1=O	none
COc1ccc(/C=N/NC(=O)CC#N)cc1Oc1nc(Cl)ncc1F	none
c1ccc(NCc2nnc3n2CCCCC3)cc1	none
COc1ccc(C(=O)c2cn(-c3cccc(Br)c3)nc2C(C)=O)cc1	none
COc1ccc(C)cc1NS(=O)(=O)c1ccc(NC(=O)CN(c2cc([N+](=O)[O-])ccc2C)S(C)(=O)=O)cc1	none
Cc1ccc(/C=N/NC(=O)Cc2cccn2C)cc1	EBI2 block 45.9 | EBI2 antag conf inactive | EBI2 ag inactive | bGal counter inactive
Cc1cc(C)c(C#N)c(SCC(O)COc2ccc(Br)cc2)n1 (configuration not stated)	EBI2 block 65 | EBI2 antag conf inactive | EBI2 ag inactive | bGal counter inactive
Cc1nn(-c2ccccc2)c(C)c1/C=N/NC(=O)c1cc(-c2ccc(Cl)s2)[nH]n1	EBI2 block 52.4 | EBI2 antag conf inactive | EBI2 ag inactive | bGal counter inactive
Cc1cccc(OCC(=O)N/N=C/c2cn[nH]c2-c2ccc(Cl)c(Cl)c2)c1	EBI2 block 38.9 | EBI2 antag conf inactive | EBI2 ag inactive | bGal counter inactive
Cc1cccc(OCCNc2cc(N3CCOCC3)ccc2[N+](=O)[O-])c1	EBI2 block 64 | EBI2 antag conf inactive | EBI2 ag inactive | bGal counter inactive
Cc1ccc(NC2=C(Cl)C(=O)c3ccccc3C2=O)cc1	none (no result: APJ antagonist, APJ ag)
COC(=O)C1CCN(C(=O)/C=C/c2ccccc2)CC1	EBI2 block 65.6 | EBI2 antag conf 50.1 | EBI2 ag inactive | bGal counter inactive
Cc1ccc(-c2cnc3c(Nc4cccc(OC(F)(F)C(F)F)c4)nccn23)cc1	none (no result: APJ antagonist, CCR6 antagonist, APJ ag)
CC(C)(C)c1ccc(/C=N/Nc2nncn2N)cc1	none
Cc1ccc(N2CCN(c3ccc(C)cc3)C2c2cccnc2)cc1	EBI2 block 68 | EBI2 antag conf inactive | EBI2 ag inactive | bGal counter inactive
COc1ccc(S(=O)(=O)N2CCC(C(=O)N[C@H](C(=O)NCc3ccccc3)C(C)C)CC2)cc1	none (no result: APJ antagonist, CCR6 antagonist, APJ ag)
NC(=S)Nc1ncc(C(F)(F)F)cc1Cl	none
Cc1ccc2nc(-c3ccccc3)c(Cc3ccccc3C(F)(F)F)n2c1	none (no result: APJ antagonist, CCR6 antagonist, APJ ag)
Cc1cc2c(cc1C)-c1c(ssc1=Nc1ccc(S(N)(=O)=O)cc1)C(C)(C)N2	EBI2 block 53 | EBI2 antag conf 58 | EBI2 ag inactive | bGal counter inactive
CCOc1ccc(C(=O)Nc2cnn(Cc3ccc(Cl)c(Cl)c3)c2)cc1	none
